# ChEMBL document CHEMBL2311257, “Synthesis and antioxidant activity of thymol and carvacrol based Schiff bases” (Bioorg Med Chem Lett, 2013)
# Assays:
# Format in all cases: functional
# [1] = system: Radical scavenging activity; assay: Antioxidant activity assessed as DPPH radical scavenging activity in ethanol solution at 50 ug/mL
# Summary of the method: (§1)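 Compound dissolved in ethanol, then ethanolic DPPH added. Incubated 30 min in the dark. DPPH decrease read as absorbance at 517 nm against an ethanol blank, with ascorbic acid as reference. % activity = [(A0 − Ai)/A0] × 100, where A0 is absorbance without compound and Ai with compound. IC50 taken from activity across concentrations.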
# [2] = system: Radical scavenging activity; assay: Antioxidant activity assessed as DPPH radical scavenging activity in ethanol solution at 100 ug/mL; summary of the method: as §1
# [3] = system: Radical scavenging activity; assay: Antioxidant activity assessed as DPPH radical scavenging activity in ethanol solution at 25 ug/mL; summary of the method: as §1
# [4] = system: Radical scavenging activity; assay: Antioxidant activity assessed as DPPH radical scavenging activity in ethanol solution at 5 ug/mL; summary of the method: as §1
# [5] = system: Radical scavenging activity; assay: Antioxidant activity assessed as DPPH radical scavenging activity in ethanol solution at 10 ug/mL; summary of the method: as §1
# [6] = system: Radical scavenging activity; assay: Antioxidant activity assessed as DPPH radical scavenging activity in ethanol solution; summary of the method: as §1
Structure (SMILES),IC50 [6] [µg/mL],Activity [1] [%],Activity [2] [%],Activity [3] [%],Activity [4] [%],Activity [5] [%]
Cc1cc(O)c(C(C)(C)C)cc1/N=C/c1ccc(C(C)(C)C)cc1,20.05,73,86.7,65.2,27.5,45.6
Cc1cc(O)c(C(C)(C)C)cc1/N=C/c1ccc(F)cc1,26.96,72,75.3,57,28.5,41.8
Cc1cc(O)c(C(C)(C)C)cc1/N=C/c1ccc(Br)cc1,20.36,74.2,81.1,59.4,32.8,43.9
Cc1cc(O)c(C(C)C)cc1/N=C/c1ccccn1,23.86,74.6,92.8,58.4,25.5,43.6
Cc1ccc(C(C)C)cc1O [CARVACROL],131.24,27.4,37.4,18.4,5.17,9.91
CCCc1ccc(/C=N/c2cc(C)c(O)cc2C(C)C)cc1,22.03,76.6,84.7,63.9,23.9,44.6
CCc1ccc(/C=N/c2cc(C(C)(C)C)c(O)cc2C)cc1,24.04,72.4,80.9,56.3,27.1,47.2
Cc1cc(O)c(C(C)(C)C)cc1/N=C/c1ccccn1,22.27,80.7,91.7,61,22.4,44.7
Cc1cc(/N=C/c2ccccn2)c(C(C)C)cc1O,24.4,75.5,78.1,65.2,23.4,41.2
Cc1ccc(C(C)(C)C)c(O)c1,173.95,19.6,28.6,11.3,3.29,4.69
Cc1cc(/N=C/c2ccc3c(c2)OCO3)c(C(C)C)cc1O,16.58,77.5,88.8,68.6,28.8,45.4
Cc1cc(/N=C/c2ccc(C(C)(C)C)cc2)c(C(C)C)cc1O,21.89,70.2,79.2,62.1,25,49.9
O=C1O[C@H]([C@@H](O)CO)C(O)=C1O [ASCORBIC ACID],11.66,94.4,95.6,85,18.9,45
Cc1cc(/N=C/c2ccccc2)c(C(C)C)cc1O,22.26,75,82.5,63.1,24.6,45.4
CCCc1ccc(/C=N/c2cc(C(C)(C)C)c(O)cc2C)cc1,21.12,70.8,84,62.9,28.6,45.8
Cc1ccc(/C=N/c2cc(C(C)(C)C)c(O)cc2C)cc1,24.32,69.6,75.7,57.7,27.2,48.4
Cc1cc(O)c(C(C)(C)C)cc1/N=C/c1cccnc1,34.03,70.3,78.3,54.5,20.1,37.6
Cc1cc(/N=C/c2cccnc2)c(C(C)C)cc1O,32.76,71.1,73.8,61.9,21.8,34.2
Cc1cc(O)c(C(C)(C)C)cc1/N=C/c1ccc(Cl)cc1,22.2,73.9,79.8,61.5,29.7,42.6
Cc1cc(/N=C/c2ccc(C(C)C)cc2)c(C(C)C)cc1O,21.08,72.4,78,61.7,25.8,49.5
Cc1cc(O)c(C(C)(C)C)cc1/N=C/c1ccccc1,18.6,75.7,87,61.1,28,49.6
Cc1ccc(C(C)C)c(O)c1 [THYMOL],167.57,21.3,29.5,14.7,3.07,5.49
Cc1cc(O)c(C(C)(C)C)cc1/N=C/c1ccc2c(c1)OCO2,13.64,87.5,89.3,68.5,25.1,49.8

# Further lines, with some results ahead:
IC50 [6] [µg/mL],Structure (SMILES),Activity [1] [%],Activity [2] [%],Activity [3] [%],Activity [4] [%],Activity [5] [%]
24.29,Cc1cc(/N=C/c2ccc(Cl)cc2)c(C(C)C)cc1O,68,75.6,59.6,27.8,47.3
32.52,Cc1cc(/N=C/c2ccc(F)cc2)c(C(C)C)cc1O,66.3,73.7,58.8,22.5,41.1
25.58,Cc1ccc(/C=N/c2cc(C)c(O)cc2C(C)C)cc1,73.4,81.3,60.7,22.1,44.9
21.62,CCc1ccc(/C=N/c2cc(C(C)C)c(O)cc2C)cc1,72.4,77,64.7,28.8,43
47.39,Cc1cc(O)c(C(C)(C)C)cc1/N=C/c1ccc([N+](=O)[O-])cc1,62.4,73,45.3,16.8,26
24.11,Cc1cc(O)c(C(C)C)cc1/N=C/c1ccc(Cl)cc1,74.1,79.8,63.8,22.4,44.7
51.92,Cc1cc(/N=C/c2ccc([N+](=O)[O-])cc2)c(C(C)C)cc1O,55.8,68.6,43,17.1,32
21.89,Cc1ccc(/C=N/c2cc(C(C)C)c(O)cc2C)cc1,71.4,75.1,64.7,27.3,45
11.95,Cc1cc(O)c(C(C)C)cc1/N=C/c1ccc2c(c1)OCO2,82.5,89.5,74.5,27.3,48
37.8,Cc1cc(O)c(C(C)C)cc1/N=C/c1cccnc1,68.2,79,48,16.5,38.9
25.59,Cc1cc(O)c(C(C)C)cc1/N=C/c1ccc(F)cc1,73.2,79.2,62.9,21.7,44.1
18.66,Cc1cc(O)c(C(C)C)cc1/N=C/c1ccc(C(C)C)cc1,70.5,82.6,67.5,24.5,50.8
23.77,Cc1cc(/N=C/c2ccc(Br)cc2)c(C(C)C)cc1O,64.5,79.9,63.1,28.8,45.4
22.05,Cc1cc(O)c(C(C)C)cc1/N=C/c1ccc(Br)cc1,72.5,80.9,60,27.7,46.9
19.42,Cc1cc(O)c(C(C)(C)C)cc1/N=C/c1ccc(C(C)C)cc1,74,86.4,64,28.7,45.9
63.03,Cc1cc(O)c(C(C)C)cc1/N=C/c1ccc([N+](=O)[O-])cc1,50.9,65.3,36.2,10.3,17.6
18.55,Cc1cc(O)c(C(C)C)cc1/N=C/c1ccccc1,77.9,83.8,60.6,31.6,45.2
18.37,Cc1cc(O)c(C(C)C)cc1/N=C/c1ccc(C(C)(C)C)cc1,73.5,83.8,66.2,23.6,51.6
25.34,CCc1ccc(/C=N/c2cc(C)c(O)cc2C(C)C)cc1,75.2,82.3,61.3,23.4,42.1
20.16,CCCc1ccc(/C=N/c2cc(C(C)C)c(O)cc2C)cc1,69.2,72.5,65.5,25.1,50.7
